{"source": "paper PMC4887080", "about": "(Journal of nuclear medicine : official publication, Society …, 2016)", "key": {"[1]": {"tested_on": "human MM cell lines H929, RPMI-8226, OPM2", "assay": "Flow cytometry binding of LLP2A-Cy5 to human MM cell lines", "format": "cell-based"}, "[2]": {"tested_on": "VLA-4-positive 5TGM1-GFP murine myeloma cells", "assay": "Flow cytometry binding of LLP2A-Cy5 to 5TGM1-GFP cells", "format": "cell-based, mouse", "settings": "coincubated at similar concentrations, P < 0.05"}, "VLA-4 [3]": {"molecular_target": "T1, VLA-4 (Mus musculus, UniProt P09055+Q00651)", "T1 sequence (Q00651 40-1039 limits assumed)": "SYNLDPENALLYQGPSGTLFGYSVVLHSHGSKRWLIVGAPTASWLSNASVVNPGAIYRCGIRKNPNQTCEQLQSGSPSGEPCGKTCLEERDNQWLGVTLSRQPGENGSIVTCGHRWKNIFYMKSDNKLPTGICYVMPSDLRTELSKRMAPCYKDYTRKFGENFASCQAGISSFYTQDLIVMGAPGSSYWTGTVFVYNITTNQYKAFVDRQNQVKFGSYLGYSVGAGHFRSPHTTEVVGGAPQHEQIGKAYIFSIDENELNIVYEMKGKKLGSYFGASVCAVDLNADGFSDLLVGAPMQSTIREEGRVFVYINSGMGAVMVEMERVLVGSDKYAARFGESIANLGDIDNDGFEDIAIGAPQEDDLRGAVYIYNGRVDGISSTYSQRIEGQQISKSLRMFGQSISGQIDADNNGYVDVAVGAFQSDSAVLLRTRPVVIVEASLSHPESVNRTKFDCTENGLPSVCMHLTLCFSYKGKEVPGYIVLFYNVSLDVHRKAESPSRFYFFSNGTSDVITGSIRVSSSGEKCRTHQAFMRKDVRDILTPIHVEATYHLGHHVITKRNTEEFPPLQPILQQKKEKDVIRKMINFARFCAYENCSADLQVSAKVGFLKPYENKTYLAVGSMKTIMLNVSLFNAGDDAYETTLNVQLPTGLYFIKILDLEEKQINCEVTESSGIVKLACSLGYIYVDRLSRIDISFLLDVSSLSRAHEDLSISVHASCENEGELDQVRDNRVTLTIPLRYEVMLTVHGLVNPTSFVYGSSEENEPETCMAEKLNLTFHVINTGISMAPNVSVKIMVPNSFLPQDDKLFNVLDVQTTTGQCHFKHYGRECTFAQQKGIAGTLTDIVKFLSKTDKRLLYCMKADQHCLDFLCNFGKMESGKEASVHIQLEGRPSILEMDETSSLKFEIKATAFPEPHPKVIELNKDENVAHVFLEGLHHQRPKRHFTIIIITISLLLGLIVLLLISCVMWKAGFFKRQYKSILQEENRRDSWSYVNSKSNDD", "T1 sequence (P09055 21-798)": "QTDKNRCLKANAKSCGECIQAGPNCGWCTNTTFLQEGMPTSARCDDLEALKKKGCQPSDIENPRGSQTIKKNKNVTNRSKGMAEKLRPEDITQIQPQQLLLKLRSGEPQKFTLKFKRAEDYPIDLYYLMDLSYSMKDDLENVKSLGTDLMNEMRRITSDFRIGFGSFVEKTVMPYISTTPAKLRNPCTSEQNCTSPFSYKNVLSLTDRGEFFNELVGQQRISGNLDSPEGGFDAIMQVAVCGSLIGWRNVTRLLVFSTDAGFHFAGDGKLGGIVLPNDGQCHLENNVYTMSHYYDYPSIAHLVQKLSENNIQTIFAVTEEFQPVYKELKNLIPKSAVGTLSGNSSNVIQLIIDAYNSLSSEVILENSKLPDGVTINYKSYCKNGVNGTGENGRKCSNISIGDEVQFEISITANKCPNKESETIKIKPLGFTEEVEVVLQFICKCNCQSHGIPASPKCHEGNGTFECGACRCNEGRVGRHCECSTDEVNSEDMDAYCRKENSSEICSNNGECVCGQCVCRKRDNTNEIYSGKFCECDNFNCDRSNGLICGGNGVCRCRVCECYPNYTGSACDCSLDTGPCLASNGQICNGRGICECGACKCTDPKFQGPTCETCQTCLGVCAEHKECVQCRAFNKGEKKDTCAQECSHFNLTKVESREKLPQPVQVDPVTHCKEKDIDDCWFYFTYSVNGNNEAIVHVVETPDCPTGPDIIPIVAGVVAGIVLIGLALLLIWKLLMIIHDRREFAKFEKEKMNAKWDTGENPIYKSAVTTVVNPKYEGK", "format": "in vivo, KaLwRij mouse"}, "[4]": {"assay": "Human radiation dose estimates extrapolated from mouse biodistribution", "format": "in vivo, BALB/c mice, scaled to adult human male model", "in_short": "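64Cu tracer biodistribution in normal BALB/c mice given 0.78 MBq. Organs were collected at 1, 2, 4, 12, 24 and 48 h, and %ID/g was decay-corrected. A final group was housed in metabolic cages to collect urine and feces. Organ residence times (2-h void; 1-h void scenario also run) were scaled to human organ weight for the adult male model. Maximum injection assumes a 50 mGy bladder-wall limit. Mean ± SD.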"}, "[5]": {"format": "in vivo, BALB/c mice", "in_short": "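BALB/c mice received 0.78 MBq of 64Cu tracer, with sampling at 1, 2, 4, 12, 24 and 48 h. The last group was kept in metabolic cages to collect excreted urine and feces. Time–activity curves for urine excretion and blood clearance were built as percentage injected activity. Urine residence time used a 1-h void assumption.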"}, "VLA-4 [6]": {"molecular_target": "T1, VLA-4", "assay": "PET uptake in tumor-free α4 -/- mice vs wild-type KaLwRij mice", "format": "in vivo", "settings": "tumor-free α4 -/- mice compared with age-matched wild-type KaLwRij mice"}}}
{"compound": "Cc1ccccc1NC(=O)Nc1ccc(CC(=O)N(C)[C@@H](CC(C)C)C(=O)NCC[C@H](NC(=O)[C@@H]2CCCN2S(=O)(=O)c2cc(Cl)cc(Cl)c2)C(=O)O)cc1", "note": "[BIO5192]", "values": [{"measurement": "Effect on LLP2A-Cy5 cell binding", "setting": "[1]", "value": "blocked"}]}
{"compound": "CCOCc1cc(OC)c(-c2ccc(C[C@H](NC(=O)c3c(F)cccc3F)C(=O)O)cc2)c(OC)c1", "note": "[firategrast]", "values": [{"measurement": "Effect of competitor on LLP2A-Cy5 cell binding", "setting": "[2]", "value": "competitively inhibited"}]}
{"compound": "^64Cu-CB-TE1A1P-PEG4-LLP2A [^64Cu-LLP2A]", "values": [{"measurement": "Tumor uptake when coinjected with blocker", "setting": "VLA-4 [3]; coinjected with a 200-fold excess of cold-LLP2A", "value": "reduced to the background levels"}, {"measurement": "Tumor uptake", "setting": "VLA-4 [3]; subcutaneous 5TGM1-GFP model, i.v. injection of 0.48 MBq, PET at 24 h", "value": "excellent tumor uptake"}, {"measurement": "Bladder dose", "setting": "[4]; 1-h bladder-voiding interval", "value": 0.094, "unit": "mGy/MBq"}, {"measurement": "Red marrow dose", "setting": "[4]; 1-h bladder-voiding interval", "value": 0.005, "unit": "mGy/MBq"}, {"measurement": "Human radiation dose estimate, urinary bladder wall (dose-limiting organ)", "setting": "[4]; as stated in abstract and discussion, void interval not stated", "value": 0.200, "unit": "mGy/MBq"}, {"measurement": "Human radiation dose estimate, red marrow", "setting": "[4]; as stated in abstract, void interval not stated", "value": 0.006, "unit": "mGy/MBq"}, {"measurement": "Maximum injection", "setting": "[4]; assuming maximum permissible dose of 50 mGy to the bladder wall", "value": 532, "unit": "MBq"}, {"measurement": "Urine excreted, expressed as residence time", "setting": "[5]; 1-h void assumption", "value": 14.01, "unit": "h"}, {"measurement": "Blood clearance half-life, fast component", "setting": "[5]; dual-exponential fit of blood time-activity curve, mice", "value": 6, "unit": "min"}, {"measurement": "Residence time from area under the curve of urine data", "setting": "[5]; urine collected in metabolic cages", "value": 14.46, "unit": "h"}, {"measurement": "Uptake in the spleen of α4 -/- mice", "setting": "VLA-4 [6]", "value": "negligible uptake"}]}
